According to ChEMBL document CHEMBL1122682, “Synthesis of potent heptapeptide analogues of cholecystokinin” (1984):
*1 amine or outer side, *2 acyl side, *3 side chain or, on linkers, in order; H or OH if unused. Where a SMILES comes first, the peptide text is derived from it. [ ]: non-standard residue; d: D form. X1 = O=C([C@@H]1C[C@@H](OS(=O)(=O)O)CN1[*:1])[*:2]; Thr(SO3H) = C[C@@H](OS(=O)(=O)O)[C@H](N)C(=O)O; sY = N[C@@H](Cc1ccc(OS(=O)(=O)O)cc1)C(=O)O

Assays:
Format in all cases: functional
Rattus norvegicus = assay: Compound was evaluated for (in vivo) gastrin like activity measured on perfused rat stomach after intravenous administration
Outline: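 Male Wistar rats (~250 g), perfused stomach; peptides given iv in physiological saline at 10, 20, 40, 80, 160 and 320 ng; secreted HCl measured by conductometric titration. Pentagastrin standard at 10–80 ng, taken as 100%. Relative potency expressed as a percentage; 10 animals per compound; detection limit 1–2% of pentagastrin.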

Mus musculus [1] = assay: Anticonvulsive activity against picrotoxin-induced (6 mg/kg sc) convulsions in mice, time of death
Outline: (§1)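 Male CFLP mice (25–35 g), 10 per group. Peptides in physiological saline given ip at 0.8 μmol/kg (1 mg/kg for CCK-8) 10 min before picrotoxin 6 mg/kg sc. Latency to first tonic seizure and time of death recorded over 60 min; a score of 60 is given if neither occurs. Percentage prolongation of mean saline-control latency is expressed relative to CCK-8. Student's t test vs saline controls.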

Mus musculus [2] = assay: Anticonvulsive potency against picrotoxin induced (6 mg/kg sc) convulsions in mice, first tonic seizure; outline: as §1
Oryctolagus cuniculus = species on record: Oryctolagus cuniculus; assay: Compound was evaluated for cholecystokinin activity measured in isolated rabbit gallbladder strips (in vitro)
Outline: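 Tension changes recorded with a force-displacement transducer. Dose-response curves were run for CCK-8 and each analogue, with five determinations per compound. ED50 and maximal response came from direct observation and a Dowd-Riggs linear transformation. Activity is relative to CCK-8 (100%), reported as mean ± SEM.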

Work on `CSCC[C@H](NC(=O)[C@H](Cc1c[nH]c2ccccc12)NC(=O)[C@@H](C)NC(=O)[C@H](CCSC)NC(=O)[C@H](Cc1ccc(OS(=O)(=O)[O-])cc1)NC(C)=O)C(=O)N[C@@H](CC(=O)O)C(=O)N[C@@H](Cc1ccccc1)C(N)=O.[Na+]` yielded an Activity (Rattus norvegicus) of 0%, an Activity (Mus musculus [1]) of 115% and an Activity (Mus musculus [2]) of 100%. It also gave an Activity (Oryctolagus cuniculus) of 40%.

`CSCC[C@H](NC(=O)[C@H](Cc1ccc(OS(=O)(=O)[O-])cc1)NC(C)=O)C(=O)NCC(=O)N[C@@H](Cc1c[nH]c2ccccc12)C(=O)N[C@@H](CCSC)C(=O)N[C@@H](COS(=O)(=O)[O-])C(=O)N[C@@H](Cc1ccccc1)C(N)=O.[Na+].[Na+]` gave an Activity (Rattus norvegicus) of 0%, an Activity (Mus musculus [1]) of 121% and an Activity (Mus musculus [2]) of 66%. It also gave an Activity (Oryctolagus cuniculus) of 190%.

Work on `CSCC[C@H](NC(=O)[C@H](Cc1ccc(OS(=O)(=O)[O-])cc1)NC(C)=O)C(=O)NCC(=O)N[C@@H](Cc1c[nH]c2ccccc12)C(=O)N[C@H](CCSC)C(=O)N[C@@H](CC(=O)O)C(=O)N[C@@H](Cc1ccccc1)C(N)=O.[Na+]` yielded an Activity (Rattus norvegicus) of 0%, an Activity (Mus musculus [1]) of 0% and an Activity (Mus musculus [2]) of 21%. For the same molecule, the Activity (Oryctolagus cuniculus) was 0.6%.

In the case of `CSCC[C@H](NC(=O)[C@H](Cc1ccc(OS(=O)(=O)[O-])cc1)NC(C)=O)C(=O)NCC(=O)N[C@H](Cc1c[nH]c2ccccc12)C(=O)N[C@@H](CCSC)C(=O)N[C@@H](CC(=O)O)C(=O)N[C@@H](Cc1ccccc1)C(N)=O.[Na+]`, the Activity (Rattus norvegicus) is reported as 0%, the Activity (Mus musculus [1]) is reported as 45% and the Activity (Mus musculus [2]) is reported as 65%. The Activity (Oryctolagus cuniculus) was 0.7%.

For `CSCC[C@H](NC(=O)[C@H](Cc1ccc(O)cc1)NC(C)=O)C(=O)NCC(=O)N[C@@H](Cc1c[nH]c2ccccc12)C(=O)N[C@@H](CCSC)C(=O)N1C[C@H](OS(=O)(=O)[O-])C[C@H]1C(=O)N[C@@H](Cc1ccccc1)C(N)=O.[Na+]` (Ac-YMGWM[X1]F-NH2), the Activity (Rattus norvegicus) was 0% and the Activity (Oryctolagus cuniculus) was 0.3%.

Molecule `CSCC[C@H](NC(=O)[C@H](Cc1ccc(OS(=O)(=O)[O-])cc1)NC(C)=O)C(=O)NCC(=O)N[C@@H](Cc1c[nH]c2ccccc12)C(=O)N[C@@H](CCSC)C(=O)N[C@H](C(=O)N[C@@H](Cc1ccccc1)C(N)=O)[C@@H](C)OS(=O)(=O)[O-].[Na+].[Na+]` (Ac-[sY]MGWM[Thr(SO3H)]F-NH2) has an Activity (Rattus norvegicus) of 0%, an Activity (Mus musculus [1]) of 115% and an Activity (Mus musculus [2]) of 146%. It also gave an Activity (Oryctolagus cuniculus) of 166%.

Work on `CSCC[C@H](NC(=O)[C@H](Cc1ccc(OS(=O)(=O)O)cc1)NC(=O)[C@@H](N)CC(=O)O)C(=O)NCC(=O)N[C@@H](Cc1c[nH]c2ccccc12)C(=O)N[C@@H](CCSC)C(=O)N[C@@H](CC(=O)O)C(=O)N[C@@H](Cc1ccccc1)C(N)=O` [SINCALIDE] yielded an Activity (Rattus norvegicus) of 0%, an Activity (Mus musculus [1]) of 100% and an Activity (Mus musculus [2]) of 100%. It also gave an Activity (Oryctolagus cuniculus) of 100%.

`CSCC[C@H](NC(=O)[C@H](Cc1ccc(O)cc1)NC(C)=O)C(=O)NCC(=O)N[C@@H](Cc1c[nH]c2ccccc12)C(=O)N[C@@H](CCSC)C(=O)N[C@@H](COS(=O)(=O)[O-])C(=O)N[C@@H](Cc1ccccc1)C(N)=O.[Na+]` gave an Activity (Rattus norvegicus) of 40% and an Activity (Oryctolagus cuniculus) of 0.3%.

In the case of H-GWMDF-NH2, the Activity (Rattus norvegicus) is reported as 100%, the Activity (Mus musculus [1]) is reported as 38% and the Activity (Mus musculus [2]) is reported as 62%. For the same molecule, the Activity (Oryctolagus cuniculus) was 0%.

Work on `CSCC[C@H](NC(=O)[C@H](Cc1ccc(O)cc1)NC(C)=O)C(=O)NCC(=O)N[C@@H](Cc1c[nH]c2ccccc12)C(=O)N[C@@H](CCSC)C(=O)N[C@H](C(=O)N[C@@H](Cc1ccccc1)C(N)=O)[C@@H](C)OS(=O)(=O)[O-].[Na+]` (Ac-YMGWM[Thr(SO3H)]F-NH2) yielded an Activity (Rattus norvegicus) of 25% and an Activity (Oryctolagus cuniculus) of 0.2%.

`CSCC[C@H](NC(=O)[C@H](Cc1ccc(OS(=O)(=O)[O-])cc1)NC(C)=O)C(=O)NCC(=O)N[C@@H](Cc1c[nH]c2ccccc12)C(=O)N[C@@H](CCSC)C(=O)N1C[C@H](OS(=O)(=O)[O-])C[C@H]1C(=O)N[C@@H](Cc1ccccc1)C(N)=O.[Na+].[Na+]` (Ac-[sY]MGWM[X1]F-NH2) was tested, and the Activity (Rattus norvegicus) was 0%, the Activity (Mus musculus [1]) was 121% and the Activity (Mus musculus [2]) was 79%. It also gave an Activity (Oryctolagus cuniculus) of 300%.
